For assay [1], the species on record is Rattus norvegicus. The assay is described as follows: Compound was tested for its ability to inhibit the after hyperpolarization which follows the action potential in rat sympathetic neurons. It counts as functional, organism-based. To be noted: Sympathetic neuron. In a few lines: (§1)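 Cultured neurons (3-10 days in culture); action potentials evoked every 5 s by depolarizing current pulses; drugs applied at known concentration in continuously flowing bath. AHP amplitude measured with and without compound for percent inhibition. Dequalinium tested on every cell; EMR = ratio of concentrations of compound and dequalinium giving 50% AHP inhibition in the same experiment. IC50 and EMR from simultaneous nonlinear least-squares Hill fits; each concentration tested on at least three neurons.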

The species named for assay [2] is Rattus norvegicus. In words: The equieffective molar ratio of the concentrations of the test compound and dequalinium that cause 50% inhibition of the after hyper polarization (AHP). It counts as functional. In a few lines: as §1
For assay [3], the species on record is Rattus norvegicus. In words: The equieffective molar ratio of the concentrations of the test compound and after hyperpolarization (AHP). The assay is classed as functional.

The structures appear in SMILES notation. pIC50: −log10 of the molar value.

As a reminder, the pIC50 is the IC50 on a negative log10 scale, so that one unit is a factor of ten. High values mean a low IC50, low ones a high IC50.

`Nc1cc[n+](CCCCCCCC[n+]2ccc(N)c3ccccc32)c2ccccc12` gave a pIC50 in the assay listed under Rattus norvegicus [1] of 5.70. For the same compound, the EMR in the assay listed under Rattus norvegicus [2] was determined as 2.1. In the case of `Cc1cc(N)c2ccccc2[n+]1CCCCCCCCCC[n+]1c(C)cc(N)c2ccccc21.[Cl-].[Cl-]` [DEQUALINIUM CHLORIDE], in the assay filed under Rattus norvegicus [1], the negative-log IC50 (pIC50) was 6.05. In addition, the EMR in the assay listed under Rattus norvegicus [3] came out at 1. `Nc1cc[n+](CCCC[n+]2ccc(N)c3ccccc32)c2ccccc12` showed a pIC50 in the assay listed under Rattus norvegicus [1] of 5.74. In the assay filed under Rattus norvegicus [2], the EMR is recorded as 3.2. In the assay filed under Rattus norvegicus [1], `Nc1cc[n+](CCC[n+]2ccc(N)c3ccccc32)c2ccccc12` showed a negative-log IC50 (pIC50) of 5.35. The EMR in the assay filed under Rattus norvegicus [3] came to 8.3.

Consider `Nc1cc[n+](CCCCCCCCCC[n+]2ccc(N)c3ccccc32)c2ccccc12`, for which the EMR in the assay listed under Rattus norvegicus [2] stood at 1.3.

`Nc1cc[n+](CCCCCC[n+]2ccc(N)c3ccccc32)c2ccccc12` showed a negative-log IC50 (pIC50) in the assay filed under Rattus norvegicus [1] of 5.70. The EMR in the assay listed under Rattus norvegicus [2] amounted to 1.8. For `Nc1cc[n+](CCCCC[n+]2ccc(N)c3ccccc32)c2ccccc12`, in that order: 6.00 and 1. Taken in the same sequence, the figures for `Nc1cc[n+](CCCCCCCCCCCC[n+]2ccc(N)c3ccccc32)c2ccccc12` were 5.77 and 1.8.

These data come from ChEMBL document CHEMBL1129633, “Synthesis and pharmacological testing of dequalinium analogues as blockers of the apamin-sensitive Ca(2+)-activated K+ channel: variation of the length of the alkylene chain” (J Med Chem, 1996).
